Test results reported in ChEMBL document CHEMBL1151688, “Antiobesity designed multiple ligands: Synthesis of pyrazole fatty acid amides and evaluation as hypophagic agents” (Bioorg Med Chem, 2008).
The source made the active and inactive calls. The rule behind the calls is not given here.

Columns and labels:
[1] = molecular target: T1, Peroxisome proliferator-activated receptor alpha (Homo sapiens) (UniProt Q07869); assay: Activation of human PPARalpha assessed as receptor-GST-TIF2 interaction by GST pull down assay
T1 sequence (whole entry): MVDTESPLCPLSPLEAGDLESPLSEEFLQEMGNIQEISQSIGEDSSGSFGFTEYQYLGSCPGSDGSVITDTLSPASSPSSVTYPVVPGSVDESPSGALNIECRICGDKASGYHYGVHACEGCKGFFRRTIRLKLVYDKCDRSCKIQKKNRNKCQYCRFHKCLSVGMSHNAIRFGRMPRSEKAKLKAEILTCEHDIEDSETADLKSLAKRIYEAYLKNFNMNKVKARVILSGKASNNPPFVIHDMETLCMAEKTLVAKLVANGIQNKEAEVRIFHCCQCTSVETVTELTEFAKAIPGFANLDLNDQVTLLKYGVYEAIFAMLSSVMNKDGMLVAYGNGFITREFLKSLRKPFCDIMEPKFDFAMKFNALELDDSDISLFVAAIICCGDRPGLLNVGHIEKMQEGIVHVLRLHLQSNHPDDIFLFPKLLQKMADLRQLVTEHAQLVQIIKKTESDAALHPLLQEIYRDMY

Rattus norvegicus [2] = assay: Inhibition of food intake in 24 hrs food-deprived Wistar rat assessed at 3 mg/kg, ip; format: functional, organism-based; set-up: dose 3 mg/kg
Summary of the method: (§1)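 Male Wistar rats (250–450 g), habituated to handling, food-deprived 24 h with water available; compound suspended in saline with Tween 80, given ip; 15 min later returned to home cage with weighed food; intake (g/kg) measured at 30, 60, 120 and 240 min; ≥8 rats per group, ANOVA vs vehicle.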

Mus musculus [3] = assay: Effect on rectal temperature in mouse at 3 mg/kg, ip after 15 mins; format: functional, organism-based; set-up: dose 3 mg/kg
Summary of the method: (§2)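 Adult male 129S1/SvImJ mice (25–30 g); rectal temperature measured with a probe at 3 cm depth before dosing and 15 min after ip injection; tests run 9:00–15:00 h; mean ± SEM.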

Mus musculus [4] = assay: Inhibition of […]-induced hypothermia in mouse assessed as rectal temperature at 3 mg/kg ip after 15 mins; format: functional, organism-based; set-up: dose 3 mg/kg
Summary of the method: (§3)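 Male 129S1/SvImJ mice given compound ip together with WIN 2 mg/kg ip; rectal temperature taken by probe at 3 cm depth before and 15 min after injection; compared with WIN alone by Student's t-test.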

Rattus norvegicus [5] = assay: Inhibition of food intake in 24 hrs food-deprived Wistar rat assessed at 0.3 mg/kg, ip; format: functional, organism-based; set-up: dose 0.3 mg/kg; summary of the method: as §1
[6] = molecular target: Peroxisome proliferator-activated receptor alpha (Homo sapiens) (UniProt Q07869); assay: Agonist activity at human PPARalpha expressed in human MCF7 cells coexpressing TIF2 by luciferase reporter gene assay
Mus musculus [7] = assay: Effect on rectal temperature in mouse at 10 mg/kg, ip after 15 mins; format: functional, organism-based; set-up: dose 10 mg/kg; summary of the method: as §2
Mus musculus [8] = assay: Inhibition of […]-induced hypothermia in mouse assessed as rectal temperature at 10 mg/kg ip after 15 mins; format: functional, organism-based; set-up: dose 10 mg/kg; summary of the method: as §3
Mus musculus [9] = assay: Inhibition of […]-induced decrease in locomotor activity in ip dosed mouse after 15 mins; format: functional, organism-based

`CCCCCCCCCCCCCCCCNC(=O)c1cc(-c2ccc(Cl)cc2)n(-c2ccc(Cl)cc2Cl)n1` was tested. Which Activity [1] did it give?
The Activity was “inactive”.

Which Activity [1] does the source give for `CCCCCCCC/C=C\CCCCCCCCNC(=O)c1cc(-c2ccc(Cl)cc2)n(-c2ccc(Cl)cc2Cl)n1` here?
Its Activity is “Active”.

How did the Activity (Rattus norvegicus [2]) turn out when `CCCCCCCC/C=C\CCCCCCCCNC(=O)c1cc(-c2ccc(Cl)cc2)n(-c2ccccc2)n1` was run?
The Activity was “Active”.

What about the Activity [1] of the same compound?
Its Activity is “Active”.

And the Activity (Mus musculus [3])?
Its Activity is “inactive”.

And the Activity (Mus musculus [4])?
The Activity was “inactive”.

What about the Activity (Rattus norvegicus [5]) of the same compound?
Its Activity is “Active”.

`CCCCCCCC/C=C\CCCCCCCCNC(=O)c1cc(-c2ccc(Cl)cc2)n(-c2ccc(Cl)cc2)n1` was tested. Which Activity (Rattus norvegicus [2]) did it give?
Its Activity is “inactive”.

What about the Activity [1] of the same compound?
Its Activity is “Active”.

What about the Activity (Mus musculus [4]) of the same compound?
Its Activity is “Active”.

What about the Activity (Rattus norvegicus [5]) of the same compound?
The Activity was “inactive”.

How did the Activity (Rattus norvegicus [2]) turn out when `CCCCCCCCCCCCCCCCNC(=O)c1nn(-c2ccc(Cl)cc2Cl)c(-c2ccc(Cl)cc2)c1C` was run?
Its Activity is “inactive”.

What about the Activity [1] of the same compound?
The Activity was “inactive”.

And the Activity (Rattus norvegicus [5])?
The Activity was “inactive”.

How did the Activity [6] turn out when `Cc1c(C(=O)NN2CCCCC2)nn(-c2ccc(Cl)cc2Cl)c1-c1ccc(I)cc1` was run?
Its Activity is “inactive”.

Which results are given for `CCCCCCCCCCCCCCCCNC(=O)c1cc(-c2ccc(Cl)cc2)n(-c2ccc(Cl)cc2)n1`?
Activity [1]: inactive; Activity (Mus musculus [7]): inactive; Activity (Mus musculus [8]): inactive

Which results are given for `CCCCCCCCCCCCCCCCNC(=O)c1cc(-c2ccc(Cl)cc2)n(-c2ccccc2)n1`?
Activity [1]: inactive; Activity (Mus musculus [3]): inactive; Activity (Mus musculus [4]): inactive; Activity (Mus musculus [9]): Active

With `CCCCCCCC/C=C\CCCCCCCCNC(=O)c1nn(-c2ccc(Cl)cc2Cl)c(-c2ccc(Cl)cc2)c1C` as the compound, how does the Activity [1] read?
The Activity was “Active”.
